Screening results from PubChem BioAssay.
In the library only some 2% were active in any assay of this set; here they are far more common.
XiGFP reactiv: reactivates the inactive X chromosome in mouse fibroblasts; XiGFP mouse fibroblasts, % GFP-positive cells imaging, 3 d; cells co-treated with 5-aza-dC sensitizer; scaled so ellipticine positive control = 100%; activation, % at 7.58 µM; hit rate 0.055% among 360,000; AID 743238;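 active = mean normalized replicate activation at least 10% and every replicate at or above 10%; inconclusive = only one of the two criteria met; inactive = mean below 10% and not all replicates reach 10%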;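 note: 0% = median of on-plate neutral control wells and 100% = ellipticine 6 µM median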
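Assay system: SV40-immortalized XiGFP fibroblast cells, line 68-5-11; buffer or medium: DMEM plus 5-aza-dC sensitizer; compound: one concentration, pinned; timing: compounds 3 days, fix/stain 15 min at room temperature; benchmarks: positive control ellipticine, 6 µM final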
S100A4 inh HTS: S100A4-myosin IIA interaction inhibition; P26447; S100A4/TAMRA-MyoIIA peptide fluorescence polarization; inhibition, % at 10.7 µM; hit rate 0.14% among 360,000; AID 652163;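 active = mean inhibition of at least 70% across replicates, with every replicate also reaching that level; inconclusive = mean inhibition reaches 70% but some replicates fall short; inactive = mean inhibition below 70%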
Target sequence (P26447 whole entry, looked up): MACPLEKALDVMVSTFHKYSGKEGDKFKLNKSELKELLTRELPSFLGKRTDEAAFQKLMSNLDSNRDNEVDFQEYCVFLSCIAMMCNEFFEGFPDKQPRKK
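Material: S100A4 monomer protein / Buffer or medium: 50 mM HEPES pH 7.2, 10 mM CaCl2, 100 mM KCl / Times: 5 min incubation before reading / Benchmarks: neutral control DMSO, positive control TFP / Reagent: labelled myosin peptide probe, 5 nM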
E-selectin induc: E-selectin induction on HUVECs | P16581 | hit rate 0.37% among 260,000 | HUVEC E-selectin immunofluorescence imaging; normalized: neutral wells 0, TNF-alpha wells 100 | activation, % at 7.58 µM;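 active = mean E-selectin-positive cell signal at least 10% of the positive control, reached in at least 60% of replicates, without over 20% cell loss; inconclusive = no rule given, readout overlaps actives, possibly toxicity-flagged; inactive = the rest, including those meeting only one limit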
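Read-out basis: % PE-positive cells; Test system: HUVEC primary endothelial cells; Technique: immunofluorescence imaging; Dosing: single-point compound dose.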
DENV2 CPE rescue: DENV2-induced cell death inhibition; DENV2-infected cells, cytopathic effect rescue, plate reader; CPE inhibition, % at 9.99 µM; hit rate 1.7% among 350,000; in the data active = CPE inhibition above about 20%, passing the limit was not always enough; inconclusive = no clear call, values can overlap the other calls; tested in BHK-21 cells;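 note: 0% = median of neutral control wells and 100% = median of positive control wells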
Numbers without * were called inactive; ? = inconclusive; . = not tested or not shown.

SMILES | XiGFP reactiv | S100A4 inh HTS | E-selectin induc | DENV2 CPE rescue
COc1ccc(C2=Nc3ccccc3N(C(=O)Cc3cc(OC)cc(OC)c3)C2C(=O)NC(C)C)cc1 (stereo not drawn) | 0 | 3 | 0 | 19
CCCNC(=O)[C@@H]1[C@@H](CO)[C@@H]2Cn3c(cccc3=O)[C@@H]2N1C(=O)C1CCC1 | 0 | 106* | 0 | -4
Cc1c(NS(=O)(=O)c2ccc(C(=O)NCc3ccc(F)cc3)cc2)c(=O)n(-c2ccccc2)n1C | 0 | -3 | 0 | -8
O=C(C[C@H]1CC[C@@H](NC(=O)c2cccc(F)c2)[C@H](CO)O1)NCc1ccccc1 | 0 | 4 | 0 | 1
C[C@H](CO)N1C[C@H](C)[C@@H](CN(C)Cc2ccc(C(F)(F)F)cc2)Oc2c(NS(=O)(=O)c3ccccc3)cccc2C1=O | 2 | 9 | 2 | -10
O=C(O)c1cccc(-c2csc(C(O)c3cccc(Cl)c3)n2)c1 (stereo not drawn) | 0 | -3 | 0 | 46*
C[C@H](CO)N1C[C@H](C)[C@@H](CN(C)Cc2ccccc2)Oc2ccc(NS(=O)(=O)c3cn(C)cn3)cc2C1=O | -1 | -3 | 1 | -9
Cc1ccc(Nc2c(-c3ccco3)nc3ccccn23)cc1 | 0 | -4 | -1 | 75*
CC(=O)N(C)C[C@H]1Oc2cc(C#CCC(C)C)ccc2S(=O)(=O)N([C@H](C)CO)C[C@H]1C | -1 | -3 | -2 | -10
COc1ccc2c3c(n(C)c2c1)[C@H](CO)N(C(=O)CC1CC1)CC31CCN(C(=O)C2CCC2)CC1 | 0 | . | . | .
C[C@H]1CN([C@@H](C)CO)C(=O)c2cc(NC(=O)CCC(F)(F)F)ccc2O[C@@H]1CN(C)Cc1ccc(C(F)(F)F)cc1 | 0 | -5 | 38* | 4
COc1c(Cl)ccc(Cl)c1C(=O)NC(=O)Nc1nc(C)cc(C)n1 | 1 | 3 | 0 | -8
C[C@@H]1CCCCO[C@H](CN(C)C(=O)C2CCCCC2)[C@@H](C)CN([C@@H](C)CO)C(=O)c2cc(NC(=O)Nc3ccc(F)cc3)ccc2O1 | 0 | -3 | 0 | 47*
C[C@@H]1CN([C@@H](C)CO)C(=O)c2cc(NS(=O)(=O)c3cn(C)cn3)ccc2O[C@@H](C)CCCCO[C@H]1CN(C)Cc1ccncc1 | 0 | -9 | 0 | 70*
CN1C[C@@H]2[C@@H]3C(=O)N(Cc4ccccc4)C(=O)[C@@H]3[C@](C)(C1=O)N2C(=O)c1ccc(C(C)(C)C)cc1 | 0 | -10 | 0 | 54*
O=C(N/N=C/c1ccc([N+](=O)[O-])cc1)c1cc(C2CC2)nc2ccccc12 | 0 | -4 | 0 | -3
COc1ccc(-c2csc3ncnc(N4CCN(c5cccc(C)c5C)CC4)c23)cc1 | 0 | -3 | . | -8
CC=Cc1ccc2n(c1=O)C[C@H]1[C@H](CO)[C@@H](C(=O)N(C)C)N(CC3CC3)[C@@H]21 (mixture of isomers) | 0 | 23 | 0 | 2
COC(=O)[C@H]1[C@H](CO)[C@H]2Cn3c(cccc3=O)[C@H]2N1CC1CCCCC1 | 0 | 11 | 0 | -2
O=C(c1ccc(F)cc1)N1CCCCN2[C@@H](CO)[C@@H](c3ccc(C#CC4(O)CCCC4)cc3)[C@@H]2C1 | 0 | -7 | 0 | 36*
Cc1cc(N/N=C/c2ccc([N+](=O)[O-])o2)nc2ccccc12 | 43* | -8 | 1 | 2
COc1ccc(Nc2c(CC(C)C)nc3nc(C)cc(C)n23)cc1 | 0 | -3 | 0 | -8
